Tested on: HEK-293T
Assay: Multiplex assay against HEK293T;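 for Population Tubulin-Different-Phenotype (%): share of the cells with healthy nuclei that show this phenotype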
Format: toxicity, cell-based
Settings: human
In short: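 On a CQ1 microscope at 37°C and 5% CO2, live cells were imaged after compound addition. They had been stained at seeding with Hoechst33342, BioTracker Green Microtubule Cytoskeleton Dye, MitoTracker Red and Annexin V Alexa Fluor 680. CellPathfinder machine-learning gating assigned cells to Hoechst high-intensity objects or normal cells, normal cells to healthy, pyknosed or fragmented nuclei, and pyknosed cells to mitotic or apoptotic. Tubulin, mitochondrial-mass and membrane-permeability phenotypes are per cents of healthy-nucleus cells.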

[1] = 12 h, 1 µM, compound concentration 1 uM, replicate 1
[2] = 12 h, 1 µM, compound concentration 1 uM, replicate 2
[3] = 12 h, 10 µM, compound concentration 10 uM, replicate 1
[4] = 12 h, 10 µM, compound concentration 10 uM, replicate 2
[5] = 24 h, 1 µM, compound concentration 1 uM, replicate 1
[6] = 24 h, 1 µM, compound concentration 1 uM, replicate 2
[7] = 24 h, 10 µM, compound concentration 10 uM, replicate 1
[8] = 24 h, 10 µM, compound concentration 10 uM, replicate 2
[9] = 48 h, 1 µM, compound concentration 1 uM, replicate 1
[10] = 48 h, 1 µM, compound concentration 1 uM, replicate 2
[11] = 48 h, 10 µM, compound concentration 10 uM, replicate 1
[12] = 48 h, 10 µM, compound concentration 10 uM, replicate 2

Q: What does the source list for `Cc1cc(C)cc(-c2cnc3cc(Cl)c(-c4cccc(O)c4)cc3c2OCCCN)c1`?
A: Population Apoptotic (%) [1]: 53%; Population Fragmented Nuclei (%) [1]: 11%; Population Healthy Nuclei (%) [1]: 40%; Population Hoechst High Intensity Objects (%) [1]: 10%; Population Membrane Permeable-Phenotype (%) [1]: 3%; Population Mitochondria Different-Phenotype (%) [1]: 95%; Population Mitotic Cells (%) [1]: 46%; Population Normal (%) [1]: 89%; Population Pyknosed Nuclei (%) [1]: 47%; Population Tubulin-Different-Phenotype (%) [1]: 92%; Total Cell Count [1]: 349; Population Apoptotic (%) [2]: 31%; Population Fragmented Nuclei (%) [2]: 5%; Population Healthy Nuclei (%) [2]: 43%; Population Hoechst High Intensity Objects (%) [2]: 3%; Population Membrane Permeable-Phenotype (%) [2]: 6%; Population Mitochondria Different-Phenotype (%) [2]: 66%; Population Mitotic Cells (%) [2]: 68%; Population Normal (%) [2]: 96%; Population Pyknosed Nuclei (%) [2]: 50%; Population Tubulin-Different-Phenotype (%) [2]: 63%; Total Cell Count [2]: 251; Population Apoptotic (%) [3]: 70%; Population Fragmented Nuclei (%) [3]: 23%; Population Healthy Nuclei (%) [3]: 1%; Population Hoechst High Intensity Objects (%) [3]: 13%; Population Membrane Permeable-Phenotype (%) [3]: 33%; Population Mitochondria Different-Phenotype (%) [3]: 33%; Population Mitotic Cells (%) [3]: 29%; Population Normal (%) [3]: 86%; Population Pyknosed Nuclei (%) [3]: 74%; Population Tubulin-Different-Phenotype (%) [3]: 66%; Total Cell Count [3]: 226; Population Apoptotic (%) [4]: 90%; Population Fragmented Nuclei (%) [4]: 5%; Population Healthy Nuclei (%) [4]: 18%; Population Hoechst High Intensity Objects (%) [4]: 3%; Population Membrane Permeable-Phenotype (%) [4]: 0%; Population Mitochondria Different-Phenotype (%) [4]: 91%; Population Mitotic Cells (%) [4]: 9%; Population Normal (%) [4]: 96%; Population Pyknosed Nuclei (%) [4]: 76%; Population Tubulin-Different-Phenotype (%) [4]: 97%; Total Cell Count [4]: 192; Population Apoptotic (%) [5]: 53%; Population Fragmented Nuclei (%) [5]: 15%; Population Healthy Nuclei (%) [5]: 26%; Population Hoechst High Intensity Objects (%) [5]: 12%; Population Membrane Permeable-Phenotype (%) [5]: 1%; Population Mitochondria Different-Phenotype (%) [5]: 98%; Population Mitotic Cells (%) [5]: 46%; Population Normal (%) [5]: 87%; Population Pyknosed Nuclei (%) [5]: 57%; Population Tubulin-Different-Phenotype (%) [5]: 90%; Total Cell Count [5]: 358; Population Apoptotic (%) [6]: 39%; Population Fragmented Nuclei (%) [6]: 6%; Population Healthy Nuclei (%) [6]: 56%; Population Hoechst High Intensity Objects (%) [6]: 2%; Population Mitochondria Different-Phenotype (%) [6]: 81%; Population Mitotic Cells (%) [6]: 60%; Population Normal (%) [6]: 97%; Population Pyknosed Nuclei (%) [6]: 36%; Population Tubulin-Different-Phenotype (%) [6]: 79%; Total Cell Count [6]: 296; Population Apoptotic (%) [7]: 77%; Population Fragmented Nuclei (%) [7]: 22%; Population Healthy Nuclei (%) [7]: 1%; Population Hoechst High Intensity Objects (%) [7]: 12%; Population Membrane Permeable-Phenotype (%) [7]: 0%; Population Mitochondria Different-Phenotype (%) [7]: 66%; Population Mitotic Cells (%) [7]: 22%; Population Normal (%) [7]: 87%; Population Pyknosed Nuclei (%) [7]: 76%; Population Tubulin-Different-Phenotype (%) [7]: 66%; Total Cell Count [7]: 232; Population Apoptotic (%) [8]: 94%; Population Fragmented Nuclei (%) [8]: 6%; Population Healthy Nuclei (%) [8]: 9%; Population Hoechst High Intensity Objects (%) [8]: 8%; Population Membrane Permeable-Phenotype (%) [8]: 6%; Population Mitochondria Different-Phenotype (%) [8]: 75%; Population Mitotic Cells (%) [8]: 5%; Population Normal (%) [8]: 91%; Population Pyknosed Nuclei (%) [8]: 83%; Population Tubulin-Different-Phenotype (%) [8]: 75%; Total Cell Count [8]: 183; Population Apoptotic (%) [9]: 51%; Population Fragmented Nuclei (%) [9]: 17%; Population Healthy Nuclei (%) [9]: 13%; Population Hoechst High Intensity Objects (%) [9]: 18%; Population Membrane Permeable-Phenotype (%) [9]: 0%; Population Mitochondria Different-Phenotype (%) [9]: 87%; Population Mitotic Cells (%) [9]: 48%; Population Normal (%) [9]: 81%; Population Pyknosed Nuclei (%) [9]: 68%; Population Tubulin-Different-Phenotype (%) [9]: 75%; Total Cell Count [9]: 352; Population Apoptotic (%) [10]: 33%; Population Fragmented Nuclei (%) [10]: 5%; Population Healthy Nuclei (%) [10]: 75%; Population Hoechst High Intensity Objects (%) [10]: 6%; Population Membrane Permeable-Phenotype (%) [10]: 3%; Population Mitochondria Different-Phenotype (%) [10]: 55%; Population Mitotic Cells (%) [10]: 66%; Population Normal (%) [10]: 93%; Population Pyknosed Nuclei (%) [10]: 19%; Population Tubulin-Different-Phenotype (%) [10]: 69%; Total Cell Count [10]: 406; Population Apoptotic (%) [11]: 80%; Population Fragmented Nuclei (%) [11]: 27%; Population Healthy Nuclei (%) [11]: 1%; Population Hoechst High Intensity Objects (%) [11]: 16%; Population Membrane Permeable-Phenotype (%) [11]: 0%; Population Mitochondria Different-Phenotype (%) [11]: 50%; Population Mitotic Cells (%) [11]: 19%; Population Normal (%) [11]: 83%; Population Pyknosed Nuclei (%) [11]: 71%; Population Tubulin-Different-Phenotype (%) [11]: 50%; Total Cell Count [11]: 238; Population Apoptotic (%) [12]: 96%; Population Fragmented Nuclei (%) [12]: 15%; Population Healthy Nuclei (%) [12]: 14%; Population Hoechst High Intensity Objects (%) [12]: 7%; Population Membrane Permeable-Phenotype (%) [12]: 12%; Population Mitochondria Different-Phenotype (%) [12]: 79%; Population Mitotic Cells (%) [12]: 3%; Population Normal (%) [12]: 92%; Population Pyknosed Nuclei (%) [12]: 70%; Population Tubulin-Different-Phenotype (%) [12]: 83%; Total Cell Count [12]: 179

Source: ChEMBL document CHEMBL4689842, “EUbOPEN Chemogenomics Library wave 1” (2021)
